Laboratory results from ChEMBL document CHEMBL1629563, “Pharmacokinetic and safety evaluation of BILR 355, a second-generation nonnucleoside reverse transcriptase inhibitor, in healthy volunteers” (Antimicrob Agents Chemother, 2008).

Experiments:
Homo sapiens [1] = experiment: Toxicity in healthy human assessed as occurrence of maculopapular rash at 37.5 mg, po administered as single dose coadministered with 100 mg of ritonavir; assay type: organism-based; conditions: in vivo
Homo sapiens [2] = experiment: Toxicity in healthy human assessed as occurrence of increase in alanine aminotransferase level at 25 mg, po administered as single dose relative to control; assay type: organism-based; conditions: in vivo
[3] = Apparent volume of distribution at steady state in high fat fed healthy human at 50 mg, po administered as single dose coadministered with 100 mg of ritonavir; assay type: ADME, organism-based; conditions: in vivo, read-out: Vss/F
Procedure, shortened: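 Fed cohort: healthy males ate an FDA-recipe high-fat breakfast (about 150/250/500-600 cal from protein/carbohydrate/fat) 30 min before a 50 mg oral dose of BILR 355 in PEG solution. Ritonavir 100 mg was given 10 h before and with the dose. Plasma was sampled over 144 h and assayed by LC-MS/MS. Noncompartmental analysis gave Cmax and Vz/F. Vss/F = CL/F·(MRTp.o. − 1/Ka).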

[4] = AUC (0 to last) in healthy human at 75 mg, po administered as single dose coadministered with 100 mg of ritonavir; assay type: ADME, organism-based; design: dose 75 mg, route oral, time 0 - last; conditions: plasma
Procedure, shortened: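 Healthy male volunteers, fasted. Ritonavir 100 mg given 10 h before and again together with single oral BILR 355 in PEG solution. EDTA plasma sampled predose to 144 h. LC-MS/MS assay after protein precipitation. Noncompartmental analysis, AUC by linear up/log down trapezoidal rule; Vss = CL/F·(MRTp.o. − 1/Ka).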

[5] = Mean residence time in healthy human at 12.5 mg, po administered as single dose; assay type: ADME, organism-based; conditions: in vivo
Homo sapiens [6] = experiment: Toxicity in healthy human assessed as occurrence of fatigue at 50 mg, po administered as single dose coadministered with 100 mg of ritonavir; assay type: organism-based; conditions: in vivo
[7] = Tmax in healthy human at 62.5 mg, po administered as single dose coadministered with 100 mg of ritonavir; assay type: ADME, organism-based; conditions: in vivo
[8] = Half life in healthy human at 62.5 mg, po administered as single dose coadministered with 100 mg of ritonavir; assay type: ADME, organism-based; conditions: in vivo
Homo sapiens [9] = experiment: Ratio of half life in human at 25 mg, po in presence of 100 mg of ritonavir to half life in human at 25 mg, po; assay type: ADME, organism-based; conditions: in vivo
[10] = Half life in healthy human at 5 mg, po administered as single dose; assay type: ADME, organism-based; conditions: in vivo
Homo sapiens [11] = experiment: Toxicity in healthy human assessed as occurrence of neurological eyelid disorder at 1 mg, po administered as single dose relative to control; assay type: organism-based; conditions: in vivo
Homo sapiens [12] = experiment: Toxicity in healthy human assessed as occurrence of palpitations at 5 mg, po administered as single dose relative to control; assay type: organism-based; conditions: in vivo
Homo sapiens [13] = experiment: Ratio of AUC (0 to infinity) in human at 75 mg, po in presence of 100 mg of ritonavir to AUC (0 to infinity) in human at 75 mg, po; assay type: ADME, organism-based; conditions: in vivo
[14] = Apparent volume of distribution in terminal phase in healthy human at 50 mg, po administered as single dose coadministered with 100 mg of ritonavir; assay type: ADME, organism-based; conditions: in vivo, read-out: Vz/F
Procedure, shortened: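 Healthy male volunteers, fasted overnight, got one oral dose of BILR 355 in PEG solution with 200 ml water. Ritonavir 100 mg was given 10 h before and again with the dose. Plasma was sampled (EDTA) from predose to 144 h and assayed by validated LC-MS/MS. Cmax and Vz/F came from noncompartmental analysis. Vss/F = CL/F·(MRTp.o. − 1/Ka), with Ka from compartmental modelling.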

[15] = Drug excretion in healthy human urine assessed as unchanged drug at 12.5 mg, po administered as single dose coadministered with 100 mg of ritonavir by high-pressure liquid chromatography-tandem mass spectrometry/mass spectrometry method; assay type: ADME, organism-based; conditions: read-out: Drug uptake
Procedure, shortened: (§1)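 Ritonavir 100 mg was given 10 h before and with one oral dose of BILR 355 in PEG solution. Urine was collected by weight as predose blank, then 0-6, 6-24 and 24-72 h, stored at −20°C and assayed by LC-MS/MS. fe = unchanged drug excreted (Ae) as a percentage of dose. Line 50: high-fat breakfast 30 min before dosing.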

Homo sapiens [16] = experiment: Toxicity in healthy human assessed as occurrence of nausea at 75 mg, po administered as single dose relative to control; assay type: organism-based; conditions: in vivo
Homo sapiens [17] = experiment: Toxicity in healthy human assessed as occurrence of nausea at 25 mg, po administered as single dose relative to control; assay type: organism-based; conditions: in vivo
Homo sapiens [18] = experiment: Toxicity in healthy human assessed as occurrence of maculopapular rash at 100 mg, po administered as single dose relative to control; assay type: organism-based; conditions: in vivo
[19] = Renal clearance in healthy human at 75 mg, po administered as single dose coadministered with 100 mg of ritonavir by high-pressure liquid chromatography-tandem mass spectrometry/mass spectrometry method; assay type: ADME, organism-based, Kidney; conditions: in vivo, read-out: CL_renal (converted)
Homo sapiens [20] = experiment: Toxicity in healthy human assessed as occurrence of frequent bowel movements at 5 mg, po administered as single dose relative to control; assay type: organism-based; conditions: in vivo
Homo sapiens [21] = experiment: Toxicity in healthy human assessed as occurrence of palpitations at 25 mg, po administered as single dose relative to control; assay type: organism-based; conditions: in vivo
Homo sapiens [22] = experiment: Toxicity in healthy human assessed as occurrence of fatigue at 25 mg, po administered as single dose relative to control; assay type: organism-based; conditions: in vivo
Homo sapiens [23] = experiment: Toxicity in healthy human assessed as occurrence of palpitations at 12.5 mg, po administered as single dose relative to control; assay type: organism-based; conditions: in vivo
[24] = Cmax in healthy human at 5 mg, po administered as single dose by high-pressure liquid chromatography-tandem mass spectrometry/mass spectrometry method; assay type: ADME, organism-based; design: dose 5 mg, route oral; conditions: in vivo
Procedure, shortened: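 Single fasting oral dose of BILR 355 in PEG solution with 200 ml tap water, given to healthy males. Standard breakfast came 60-90 min after the dose. EDTA plasma was sampled predose to 144 h, stored below −18°C and assayed by LC-MS/MS after protein precipitation. Noncompartmental analysis gave Vz/F. Vss/F = CL/F·(MRTp.o. − 1/Ka), with Ka from compartmental modelling.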

[25] = Apparent volume of distribution at steady state in healthy human at 25 mg, po administered as single dose; assay type: ADME, organism-based; conditions: in vivo, read-out: Vss/F
Procedure, shortened: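 Healthy male volunteers, six active plus two placebo per dose group, single oral dose in PEG solution with 200 ml water after overnight fast; breakfast 60 to 90 min post-dose. EDTA plasma sampled predose to 144 h. Assayed by validated LC-MS/MS after protein precipitation. Noncompartmental analysis, AUC by linear up/log down trapezoidal rule; Vss = CL/F·(MRTp.o. − 1/Ka).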

Homo sapiens [26] = experiment: Toxicity in healthy human assessed as occurrence of frequent bowel movements at 25 mg, po administered as single dose relative to control; assay type: organism-based; conditions: in vivo
[27] = Drug excretion in healthy human urine assessed as unchanged drug at 50 mg, po administered as single dose coadministered with 100 mg of ritonavir by high-pressure liquid chromatography-tandem mass spectrometry/mass spectrometry method; assay type: ADME, organism-based; conditions: read-out: Drug uptake; procedure, shortened: as §1
[28] = Tmax in high fat fed healthy human at 50 mg, po administered as single dose coadministered with 100 mg of ritonavir; assay type: ADME, organism-based; conditions: in vivo
Homo sapiens [29] = experiment: Toxicity in healthy human assessed as occurrence of aphthous stomatitis at 50 mg, po administered as single dose coadministered with 100 mg of ritonavir; assay type: organism-based; conditions: in vivo
[30] = Mean residence time in healthy human at 100 mg, po administered as single dose; assay type: ADME, organism-based; conditions: in vivo

- Vd/F [3]: 81.4 L
- AUC(0-t) [4]: 12100 ng·h/mL
- MRT [5]: 6.12 h
- Tmax [7]: 0.7 h
- half-life [8]: 9.73 h
- Ratio (Homo sapiens [9]): 3.3
- half-life [10]: 5.02 h
- Ratio (Homo sapiens [13]): 15
- Vd/F [14]: 129 L
- dose excreted [15]: 6.37%
- CL renal [19]: 5.85 mL/min
- Cmax [24]: 4.36 ng/mL
- Vd/F [25]: 914 L
- dose excreted [27]: 3.58%
- Tmax [28]: 6 h
- MRT [30]: 2.23 h
Structure (SMILES): CCN1c2ncc(CCOc3cc[n+]([O-])c4ccccc34)cc2C(=O)N(C)c2cccnc21 [BILR 355]
- Activity (Homo sapiens [1]): 16.7%
- Activity (Homo sapiens [2]): 0%
- Activity (Homo sapiens [6]): 0%
- Activity (Homo sapiens [11]): 0%
- Activity (Homo sapiens [12]): 0%
- Activity (Homo sapiens [16]): 0%
- Activity (Homo sapiens [17]): 0%
- Activity (Homo sapiens [18]): 0%
- Activity (Homo sapiens [20]): 0%
- Activity (Homo sapiens [21]): 0%
- Activity (Homo sapiens [22]): 0%
- Activity (Homo sapiens [23]): 0%
- Activity (Homo sapiens [26]): 0%
- Activity (Homo sapiens [29]): 0%
